{"source": "ChEMBL document CHEMBL1828552", "about": "“Synthesis and studies of novel 2-(4-cyano-3-trifluoromethylphenyl amino)-4-(quinoline-4-yloxy)-6-(piperazinyl/piperidinyl)-s-triazines as potential antimicrobial, antimycobacterial and anticancer agents” (2011)"}
{"test_system": "Proteus vulgaris", "experiment": "Antibacterial activity against 10^5 CFU/mL Proteus vulgaris MTCC 1771 after 24 hrs by agar streak dilution method", "assay_type": "functional", "conditions": "MTCC 1771, 24 h", "in_short": "(§1)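 Agar streak dilution. Stock 100 µg/mL in DMSO; graded amounts were mixed into molten nutrient agar and poured at 4–5 mm depth. Plates carried serial dilutions over […]. About 10⁵ CFU/mL of each bacterium was applied, and plates were incubated at 37 ± 1 °C for 24 h. MIC was read from the dilution series.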", "units": {"MIC": "µg/mL"}}
{"smiles": "N#Cc1ccc(Nc2nc(Oc3ccnc4ccccc34)nc(N3CCN(c4ccccc4Cl)CC3)n2)cc1C(F)(F)F", "MIC": 100}
{"test_system": "Candida albicans", "experiment": "Antifungal activity against 10^5 CFU/mL Candida albicans MTCC 183 after 48 hrs by disc diffusion technique", "assay_type": "functional", "conditions": "not given", "units": {"inhibition zone (IZ)": "mm"}}
{"smiles": "N#Cc1ccc(Nc2nc(Oc3ccnc4ccccc34)nc(N3CCN(c4ccccc4Cl)CC3)n2)cc1C(F)(F)F", "inhibition zone (IZ)": 20}
{"test_system": "Escherichia coli", "experiment": "Antibacterial activity against 10^5 CFU/mL Escherichia coli MTCC 739 after 24 hrs by agar streak dilution method", "assay_type": "functional", "conditions": "MTCC 739, 24 h", "in_short": "as §1", "units": {"MIC": "µg/mL"}}
{"smiles": "N#Cc1ccc(Nc2nc(Oc3ccnc4ccccc34)nc(N3CCN(c4ccccc4Cl)CC3)n2)cc1C(F)(F)F", "MIC": 50}
{"test_system": "Pseudomonas aeruginosa", "experiment": "Antibacterial activity against 10^5 CFU/mL Pseudomonas aeruginosa MTCC 741 after 24 hrs by agar streak dilution method", "assay_type": "functional", "conditions": "MTCC 741, 24 h", "in_short": "as §1", "units": {"MIC": "µg/mL"}}
{"smiles": "N#Cc1ccc(Nc2nc(Oc3ccnc4ccccc34)nc(N3CCN(c4ccccc4Cl)CC3)n2)cc1C(F)(F)F", "MIC": 50}
{"test_system": "Bacillus cereus", "experiment": "Antibacterial activity against 10^5 CFU/mL Bacillus cereus MTCC 619 after 24 hrs by disc diffusion technique", "assay_type": "functional", "conditions": "not given", "in_short": "(§2)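 Disc diffusion on Mueller–Hinton agar poured 5 mm deep. The surface was swabbed with a 10⁵ CFU/mL […] suspension. Filter-paper discs 6.25 mm in diameter were soaked in compound in DMSO and placed on the agar. Plates were incubated 24 h at 37 ± 1 °C, and the inhibition zone was measured in mm. A DMSO disc served as blank.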", "units": {"inhibition zone (IZ)": "mm"}}
{"smiles": "N#Cc1ccc(Nc2nc(Oc3ccnc4ccccc34)nc(N3CCN(c4ccccc4Cl)CC3)n2)cc1C(F)(F)F", "inhibition zone (IZ)": 24}
{"test_system": "Bacillus cereus", "experiment": "Antibacterial activity against 10^5 CFU/mL Bacillus cereus MTCC 619 after 24 hrs by agar streak dilution method", "assay_type": "functional", "conditions": "MTCC 619, 24 h", "in_short": "as §1", "units": {"MIC": "µg/mL"}}
{"smiles": "N#Cc1ccc(Nc2nc(Oc3ccnc4ccccc34)nc(N3CCN(c4ccccc4Cl)CC3)n2)cc1C(F)(F)F", "MIC": 12.5}
{"test_system": "Aspergillus fumigatus", "experiment": "Antifungal activity against 10^5 CFU/mL Aspergillus fumigatus MTCC 343 after 48 hrs by agar streak dilution method", "assay_type": "functional", "conditions": "MTCC 343, 48 h", "in_short": "(§3)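 Agar streak dilution for fungi. Stock 100 µg/mL in DMSO; graded amounts were mixed into molten Sabouraud dextrose agar and poured at 4–5 mm depth. Serial dilutions ran over […]. About 10⁵ CFU/mL inoculum was applied, with incubation at 37 ± 1 °C for 48 h. MIC was read from the dilution series.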", "units": {"MIC": "µg/mL"}}
{"smiles": "N#Cc1ccc(Nc2nc(Oc3ccnc4ccccc34)nc(N3CCN(c4ccccc4Cl)CC3)n2)cc1C(F)(F)F", "MIC": 100}
{"test_system": "Shigella flexneri", "experiment": "Antibacterial activity against 10^5 CFU/mL Shigella flexneri MTCC 1457 after 24 hrs by disc diffusion technique", "assay_type": "functional", "conditions": "not given", "in_short": "as §2", "units": {"inhibition zone (IZ)": "mm"}}
{"smiles": "N#Cc1ccc(Nc2nc(Oc3ccnc4ccccc34)nc(N3CCN(c4ccccc4Cl)CC3)n2)cc1C(F)(F)F", "inhibition zone (IZ)": 21}
{"test_system": "Aspergillus fumigatus", "experiment": "Antifungal activity against 10^5 CFU/mL Aspergillus fumigatus MTCC 343 after 48 hrs by disc diffusion technique", "assay_type": "functional", "conditions": "not given", "units": {"inhibition zone (IZ)": "mm"}}
{"smiles": "N#Cc1ccc(Nc2nc(Oc3ccnc4ccccc34)nc(N3CCN(c4ccccc4Cl)CC3)n2)cc1C(F)(F)F", "inhibition zone (IZ)": 21}
{"test_system": "Klebsiella pneumoniae", "experiment": "Antibacterial activity against 10^5 CFU/mL Klebsiella pneumoniae MTCC 109 after 24 hrs by agar streak dilution method", "assay_type": "functional", "conditions": "MTCC 109, 24 h", "in_short": "as §1", "units": {"MIC": "µg/mL"}}
{"smiles": "N#Cc1ccc(Nc2nc(Oc3ccnc4ccccc34)nc(N3CCN(c4ccccc4Cl)CC3)n2)cc1C(F)(F)F", "MIC": 12.5}
{"test_system": "Pseudomonas aeruginosa", "experiment": "Antibacterial activity against 10^5 CFU/mL Pseudomonas aeruginosa MTCC 741 after 24 hrs by disc diffusion technique", "assay_type": "functional", "conditions": "not given", "in_short": "as §2", "units": {"inhibition zone (IZ)": "mm"}}
{"smiles": "N#Cc1ccc(Nc2nc(Oc3ccnc4ccccc34)nc(N3CCN(c4ccccc4Cl)CC3)n2)cc1C(F)(F)F", "inhibition zone (IZ)": 23}
{"test_system": "DU-145", "experiment": "Cytotoxicity against […] human DU145 cells after 48 hrs by SRB assay", "assay_type": "functional", "conditions": "DU-145, 48 h", "in_short": "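SRB assay in DU-145 cells grown in RPMI 1640 with 10% FBS and 2 mM L-glutamine. Cells were plated and held 24 h before addition of four 10-fold concentrations. After 48 h, cells were TCA-fixed, stained with 0.4% SRB and read at 540 nm. GI50, TGI and LC50 were derived against time-zero and control wells; each value is the mean of three experiments.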", "units": {"GI50": "µM", "LC50 (concentration giving 50% net cell kill relative to time zero)": "µM", "TGI": "µM"}}
{"smiles": "N#Cc1ccc(Nc2nc(Oc3ccnc4ccccc34)nc(N3CCN(c4ccccc4Cl)CC3)n2)cc1C(F)(F)F", "GI50": 92.6, "LC50 (concentration giving 50% net cell kill relative to time zero)": "> 100", "TGI": "> 100"}
{"test_system": "Staphylococcus aureus", "experiment": "Antibacterial activity against 10^5 CFU/mL Staphylococcus aureus MTCC 96 after 24 hrs by disc diffusion technique", "assay_type": "functional", "conditions": "not given", "in_short": "as §2", "units": {"inhibition zone (IZ)": "mm"}}
{"smiles": "N#Cc1ccc(Nc2nc(Oc3ccnc4ccccc34)nc(N3CCN(c4ccccc4Cl)CC3)n2)cc1C(F)(F)F", "inhibition zone (IZ)": 25}
{"test_system": "Salmonella typhi", "experiment": "Antibacterial activity against 10^5 CFU/mL Salmonella typhi MTCC 733 after 24 hrs by agar streak dilution method", "assay_type": "functional, Salmonella enterica subsp. enterica serovar Typhi", "conditions": "Salmonella enterica, MTCC 733, 24 h", "units": {"MIC": "µg/mL"}}
{"smiles": "N#Cc1ccc(Nc2nc(Oc3ccnc4ccccc34)nc(N3CCN(c4ccccc4Cl)CC3)n2)cc1C(F)(F)F", "MIC": 50}
{"test_system": "Aspergillus clavatus", "experiment": "Antifungal activity against 10^5 CFU/mL Aspergillus clavatus MTCC 1323 after 48 hrs by agar streak dilution method", "assay_type": "functional", "conditions": "MTCC 1323, 48 h", "in_short": "as §3", "units": {"MIC": "µg/mL"}}
{"smiles": "N#Cc1ccc(Nc2nc(Oc3ccnc4ccccc34)nc(N3CCN(c4ccccc4Cl)CC3)n2)cc1C(F)(F)F", "MIC": 100}
{"test_system": "Aspergillus niger", "experiment": "Antifungal activity against 10^5 CFU/mL Aspergillus niger MTCC 282 after 48 hrs by agar streak dilution method", "assay_type": "functional", "conditions": "MTCC 282, 48 h", "in_short": "as §3", "units": {"MIC": "µg/mL"}}
{"smiles": "N#Cc1ccc(Nc2nc(Oc3ccnc4ccccc34)nc(N3CCN(c4ccccc4Cl)CC3)n2)cc1C(F)(F)F", "MIC": 100}
{"test_system": "Aspergillus clavatus", "experiment": "Antifungal activity against 10^5 CFU/mL Aspergillus clavatus MTCC 1323 after 48 hrs by disc diffusion technique", "assay_type": "functional", "conditions": "not given", "units": {"inhibition zone (IZ)": "mm"}}
{"smiles": "N#Cc1ccc(Nc2nc(Oc3ccnc4ccccc34)nc(N3CCN(c4ccccc4Cl)CC3)n2)cc1C(F)(F)F", "inhibition zone (IZ)": 20}
{"test_system": "Salmonella typhi", "experiment": "Antibacterial activity against 10^5 CFU/mL Salmonella typhi MTCC 733 after 24 hrs by disc diffusion technique", "assay_type": "functional, Salmonella enterica subsp. enterica serovar Typhi", "conditions": "not given", "in_short": "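Disc diffusion. Mueller-Hinton agar autoclaved 120 °C 30 min, poured 5 mm deep. Surface swabbed with 10⁵ CFU/mL suspension […]. 6.25 mm filter-paper discs soaked in compound in DMSO; DMSO-only disc as blank. Incubated 37 ± 1 °C, 24 h for bacteria or 48 h for fungi. Ciprofloxacin and ketoconazole discs as reference drugs. Inhibition zone measured in mm.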", "units": {"inhibition zone (IZ)": "mm"}}
{"smiles": "N#Cc1ccc(Nc2nc(Oc3ccnc4ccccc34)nc(N3CCN(c4ccccc4Cl)CC3)n2)cc1C(F)(F)F", "inhibition zone (IZ)": 23}
{"test_system": "Klebsiella pneumoniae", "experiment": "Antibacterial activity against 10^5 CFU/mL Klebsiella pneumoniae MTCC 109 after 24 hrs by disc diffusion technique", "assay_type": "functional", "conditions": "not given", "in_short": "as §2", "units": {"inhibition zone (IZ)": "mm"}}
{"smiles": "N#Cc1ccc(Nc2nc(Oc3ccnc4ccccc34)nc(N3CCN(c4ccccc4Cl)CC3)n2)cc1C(F)(F)F", "inhibition zone (IZ)": 26}
{"test_system": "Aspergillus niger", "experiment": "Antifungal activity against 10^5 CFU/mL Aspergillus niger MTCC 282 after 48 hrs by disc diffusion technique", "assay_type": "functional", "conditions": "not given", "units": {"inhibition zone (IZ)": "mm"}}
{"smiles": "N#Cc1ccc(Nc2nc(Oc3ccnc4ccccc34)nc(N3CCN(c4ccccc4Cl)CC3)n2)cc1C(F)(F)F", "inhibition zone (IZ)": 21}
{"test_system": "Candida albicans", "experiment": "Antifungal activity against 10^5 CFU/mL Candida albicans MTCC 183 after 48 hrs by agar streak dilution method", "assay_type": "functional", "conditions": "MTCC 183, 48 h", "in_short": "as §3", "units": {"MIC": "µg/mL"}}
{"smiles": "N#Cc1ccc(Nc2nc(Oc3ccnc4ccccc34)nc(N3CCN(c4ccccc4Cl)CC3)n2)cc1C(F)(F)F", "MIC": 100}
{"test_system": "Shigella flexneri", "experiment": "Antibacterial activity against 10^5 CFU/mL Shigella flexneri MTCC 1457 after 24 hrs by agar streak dilution method", "assay_type": "functional", "conditions": "MTCC 1457, 24 h", "in_short": "as §1", "units": {"MIC": "µg/mL"}}
{"smiles": "N#Cc1ccc(Nc2nc(Oc3ccnc4ccccc34)nc(N3CCN(c4ccccc4Cl)CC3)n2)cc1C(F)(F)F", "MIC": 50}
{"test_system": "Escherichia coli", "experiment": "Antibacterial activity against 10^5 CFU/mL Escherichia coli MTCC 739 after 24 hrs by disc diffusion technique", "assay_type": "functional", "conditions": "not given", "in_short": "as §2", "units": {"inhibition zone (IZ)": "mm"}}
{"smiles": "N#Cc1ccc(Nc2nc(Oc3ccnc4ccccc34)nc(N3CCN(c4ccccc4Cl)CC3)n2)cc1C(F)(F)F", "inhibition zone (IZ)": 22}
{"test_system": "Staphylococcus aureus", "experiment": "Antibacterial activity against 10^5 CFU/mL Staphylococcus aureus MTCC 96 after 24 hrs by agar streak dilution method", "assay_type": "functional", "conditions": "MTCC 96, 24 h", "in_short": "as §1", "units": {"MIC": "µg/mL"}}
{"smiles": "N#Cc1ccc(Nc2nc(Oc3ccnc4ccccc34)nc(N3CCN(c4ccccc4Cl)CC3)n2)cc1C(F)(F)F", "MIC": 12.5}
{"test_system": "Proteus vulgaris", "experiment": "Antibacterial activity against 10^5 CFU/mL Proteus vulgaris MTCC 1771 after 24 hrs by disc diffusion technique", "assay_type": "functional", "conditions": "not given", "in_short": "as §2", "units": {"inhibition zone (IZ)": "mm"}}
{"smiles": "N#Cc1ccc(Nc2nc(Oc3ccnc4ccccc34)nc(N3CCN(c4ccccc4Cl)CC3)n2)cc1C(F)(F)F", "inhibition zone (IZ)": 23}
